Assay outcomes as filed in PubChem BioAssay.
Only some compounds are listed: those with a hit (about 3% of all), similar ones and a draw of the others.
Insulin prom inh – TRM-6 insulin promoter activity inhibition | TRM-6 cells (human fetal islet line), insulin promoter-eGFP reporter, imaging; reporter expression induced with tamoxifen | inhibition, % at 2 µM | 130,000 tested, 0.9% active;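 active means inhibition above the mean plus 3 SD, with well images judged a real hit on visual review, cut at about 60% in these data, passing the limit was not always enough; inconclusive means inhibition over the cutoff but images rejected on review; inactive means inhibition not above the cutoff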
Yeast growth inh – chemicals that inhibit yeast BB579 growth in restrictive medium (lifespan-shortening candidates). S. cerevisiae BB579 growth, OD615, 48 h. inhibition, % at 10 µM. 140,000 tested, 0.51% active. AID 804;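 active means inhibition above a set limit, 3 SD over the mean compound inhibition, cut at about 44% in these data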
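Test system: S. cerevisiae DeaD strain BB579 yeast; Medium: restrictive CSMM-D medium; Compound: one dose, 10 µM compound with 0.25% DMSO; Incubation: 4 h cell preincubation, 48 h compound exposure, 30 °C humidified; Signal: OD at 615 nm; Benchmarks: amphotericin B at 10 µg/mL as positive control.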
Ins promoter up – MIN6 insulin promoter up-regulation | MIN6 insulin promoter-GFP reporter, high-content imaging; active compounds read high | z-score at 5 µM | 190,000 tested, 0.3% active | AID 1625;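 active means z-score above 3 at 5 µM with at least 500 cells counted in the well; inconclusive means wells under 500 cells, flagged as cytotoxic or low count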
Yeast life ext – extends the lifespan of yeast; S. cerevisiae growth with nicotinamide, OD615; deaD strain in restrictive glucose medium; inhibition of the nicotinamide effect, % at 10 µM; 130,000 tested, 0.68% active;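 active means inhibition above a set limit, placed 3 SD over the median of all compounds, cut at about 26% in these data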;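 further: 0% = nicotinamide-treated wells and 100% = cells grown without nicotinamide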
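Test system: DeaD-strain S. cerevisiae / Buffer or medium: restrictive glucose medium / Also added: nicotinamide 1.5 mM / Doses: one concentration, 10 µM, DMSO 0.25% / Schedule: 48 h at 30 °C / Signal: OD615 measurement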
RAM network inh – inhibitors of the yeast RAM network; 190,000 tested, 1.8% active; inhibition, % at 50 µM; S. cerevisiae dse1pr::URA3 reporter, 5-FOA growth OD615, 2 d; analog-sensitive cbk1-as2 kinase mutant strain;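 active means inhibition above a set limit, 3 SD over mean compound inhibition, cut at about 8.4% in these data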;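 further: 0% = DMSO-only wells with no growth and 100% = 10 µM 1-NA-PP1 full growth; inhibition rescues growth on 5-FOA so higher OD means more RAM inhibition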
RAM 5-FOA – RAM network inhibitors in efflux-deficient yeast. max inhibition, %. shares compounds with RAM network inh. 1,200 tested, under 10 active. S. cerevisiae efflux-deficient reporter strain, 5-FOA growth OD615, 2 days. AID 1305; call rule not given here;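 further: plate controls were vehicle for no effect and reference inhibitor for full effect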
Starred values were filed as active, the others as inactive; i = inactive; ? = inconclusive; / = no result given.

SMILES	Insulin prom inh	Yeast growth inh	Ins promoter up	Yeast life ext	RAM network inh	RAM 5-FOA
O=C(O)c1ccc(N2C(=O)C3C4c5ccccc5C(Br)(c5ccccc54)C3C2=O)cc1 (stereo not given)	/	/	-0.08	/	3.0	/
O=C(Nc1ccccc1NC(=O)NC1CCCCC1)NC1CCCCC1	35.5	-26.5	0.8	-4.7	2.1	/
O=c1c2ccccc2nc(-c2ccccc2Cl)n1O	/	/	0.16	/	-1.1	/
O=C(C1CC1)N1CCc2cc(S(=O)(=O)NCCC3=CCCCC3)ccc21	-37.5	-46.5	-0.11	-3.7	11.4*	1.5
N#Cc1ccc(C(=O)Nc2cccc(NC(=O)c3ccco3)c2)c(F)c1	/	/	-0.2	/	3.8	/
Clc1ccc(-c2nnc(CSc3nnc(-c4cccs4)o3)o2)cc1	-23.1	-1.4	0.23	5.6	13.2*	2.3
CCCCOc1cccc(C(=O)NC(=S)Nc2cccc(C(F)(F)F)c2)c1	0.0	-49.6	-0.1	3.9	13.4*	3.0
COc1ccc(CCn2c(-c3ccccc3)nc3c(c(=O)c4ccccc4n3C)c2=O)cc1	43.8	-58.4	-0.16	31.0*	2.9	/
O=C(NCCCN1CCOCC1)c1ccc(CSc2ccc(Cl)cc2)cc1	-58.3	/	-0.86	/	2.4	/
Cc1nc2ccc(NC(=O)N3CCSCC3)cc2s1	-34.5	13.2	-0.41	-17.8	0.9	/
C/C(=N\Nc1nc2c(s1)CCCC2)c1ccc(Cl)cc1	/	25.2	-1.44	-24.6	12.6*	1.4
COC(=O)c1ccccc1NC(=O)c1ccc(COc2ccc3c(c2)CCC3)cc1	13.3	-80.7	0.32	-9.9	13.7*	4.9
N#C/C(=C\C1=C(N2CCOCC2)C(=C/c2cccc([N+](=O)[O-])c2)/CC1)C(=O)Nc1ccccc1F	i	-55.7	3.07*	5.6	11.4*	3.5
CCc1ccc(C(=O)COC(=O)C(Cc2ccccc2)NC(=O)c2ccc(Cl)cc2)cc1 (stereo not given)	-68.6	-58.9	-0.26	-18.2	16.6*	3.4
COc1cccc(C2CC(=O)C3=C(C2)Nc2ccccc2N(C(=O)CCC(=O)O)C3c2ccc(F)cc2)c1 (stereo not given)	/	/	-0.18	/	/	/
CC(=O)c1c(O)c2ccccc2n(C)c1=O	/	/	-0.27	/	-0.5	/
Cn1cc(NC(=O)Nc2ccc(C(F)(F)F)cc2)c(C(F)(F)F)n1	/	/	-0.95	/	/	/
COc1ccccc1-c1noc(CCC(=O)Nc2cccc(C(F)(F)F)c2)n1	37.0	-41.6	-0.15	-8.3	22.6*	1.1
S=C(NCCC(c1ccccc1)c1ccccc1)Nc1cccc(Cl)c1	6.9	39.8	0.15	1.2	14.5*	4.8
CCN1C(=O)/C(=C/N2CC(C)CC(C)C2)SC1=S (stereo not given)	/	-20.9	/	-14.8	9.7*	/
O=C(/C=C/c1cccc([N+](=O)[O-])c1)NCCSCc1cccc(Cl)c1	21.9	-31.2	-0.25	-1.6	11.5*	2.0
Cc1ccc(C(=O)Nc2ccc(C(=O)O)cc2)cc1S(=O)(=O)NCc1ccccc1	20.0	/	0.21	/	12.9*	3.3
O=C(Nc1cccc(S(=O)(=O)NC2=NCCCCC2)c1)c1cc(-c2ccccc2Cl)nc2ccccc12	-40.0	-48.9	/	0.5	11.2*	/
COc1ccc(C(C)=O)cc1COC(=O)c1ccc2c(c1)OCO2	/	-8.8	0.83	-19.0	7.7	/
CCCCOc1nc2ccccc2nc1C(C#N)C(=O)NC1CCCCC1 (stereo not given)	36.1	-36.4	/	-6.2	11.6*	8.8
SMILES	Insulin prom inh	Yeast growth inh	Ins promoter up	Yeast life ext	RAM network inh	RAM 5-FOA
Cc1ccccc1NC(=S)NCCC(c1ccccc1)c1ccccc1	/	35.8	-0.35	-8.1	12.3*	3.3
CCc1nnc(NC(=O)COc2ccccc2[N+](=O)[O-])s1	/	/	-0.14	/	/	/
CCOC(=O)N1CCN(C(=S)NC2CCCCC2)CC1	/	-22.9	/	0.2	0.4	/
COc1ccc(-c2nc(CSCC(=O)N3CCc4ccccc43)c(C)o2)cc1OC	-257.1	26.8	/	-14.9	4.7	/
CC1C/C(=C\c2cccnc2)C(=O)/C(=C/c2cccnc2)C1 (stereo not given)	-8.3	-4.2	-1.55	69.5*	2.2	/
CC(C)(C)NC(=O)CCc1ncc(C(F)(F)F)cc1Cl	-38.5	/	0.07	/	3.5	/
CCCC(=O)NNc1cc(=O)c2c(=O)n(C)c(=O)n(C)c2[nH]1	5.4	-37.3	-0.36	5.0	1.2	/
O=C(CSCc1ccccc1)Nc1cccc(C(=O)Nc2ccccc2C(=O)O)c1	/	8.3	-0.11	-20.6	13.4*	1.9
COCCNC(=O)C1CCN(S(=O)(=O)c2c(C)noc2/C=C/c2cccs2)CC1	/	/	0.94	/	/	/
CCc1nnc(NC(=O)C2(C)COC(c3ccc(OC)cc3)OC2)s1 (stereo not given)	0.0	/	0.08	/	-0.5	/
O=C(NCc1cccc(C(F)(F)F)c1)C1CC(c2ccc(C(F)(F)F)cc2)=NO1 (stereo not given)	/	/	0.09	/	/	/
Cc1noc(NS(=O)(=O)c2ccc(N/C=C\C(=O)c3ccccc3)cc2)c1C	-17.6	/	0.17	/	4.7	/
CCN(Cc1ccccc1)c1ccc(/C=N/NS(=O)(=O)c2cccc([N+](=O)[O-])c2)cc1	-23.1	-37.0	0.43	0.1	14.4*	3.2
COC(=O)c1ccc(OC)c(CSc2nnc(-c3ccc(C(C)(C)C)cc3)o2)c1	i	-36.2	-0.31	-8.4	14.0*	3.8
COC(=O)c1scc(C)c1N/N=C(\C)c1ccc(F)cc1F	-20.0	-50.8	-0.73	-2.8	12.8*	4.9
COc1ccccc1CNC(=O)c1ccc(-c2ccccc2Cl)o1	-59.1	-13.1	0.05	1.6	10.0*	/
COc1ccccc1C(CCNS(=O)(=O)c1ccc(C)cc1)c1ccco1 (stereo not given)	-10.7	-14.5	-0.62	0.0	10.0*	/
CC1=C/C(=N\NC(=O)c2ccccc2)CC1	35.7	-10.0	0.78	2.1	1.6	/
Cc1cc(C)cc(OCc2nnc(SCC(=O)c3ccccc3)o2)c1	9.5	-57.6	0.54	-11.6	8.2	/
COC(=O)C/C=C/[C@@H](C)[C@@H](/C=N/OC[C@@H](C)[C@H](OCc1ccccc1)C(C)C)NS(=O)(=O)c1ccc(C)cc1	-50.0	-33.8	-1.41	7.8	13.0*	5.0
Cc1ccc(Cl)cc1N1CCN(C(=S)NCCc2ccccc2)CC1	5.9	/	-0.72	/	13.0*	2.8
S=C(NCc1ccncc1)Nc1cccc(Cl)c1	15.6	-39.1	-0.19	9.1	1.3	/
CC(=O)Nc1ccc(-c2csc(NCc3ccco3)n2)cc1	-2.7	-14.1	/	/	2.4	/
CCc1ccc(-n2c(SCC(=O)Nc3cccc(S(=O)(=O)NC4=NCCCCC4)c3)nc3ccccc3c2=O)cc1	29.6	-16.6	-0.09	-1.6	5.5	/
O=C(CCC1CCCCC1)Nc1ccccc1-c1ccccc1	16.1	0.6	-0.25	-14.9	24.7*	4.7
CCOC(=O)/C(C#N)=C(\O)c1ccc(NC(=O)c2ccc([N+](=O)[O-])cc2)cc1	/	/	0.19	/	/	/
